Source: paper PMC8412899 (ACS Omega, 2021)

Tests used:
MCL-1 [1] = target: T1, MCL-1 (Homo sapiens, UniProt Q07820); experiment: QA; format: binding; settings: for Ki: QA MCL-1 Ki
cleaved PARP = experiment: In vivo PD: increase of cleaved PARP in AMO1 xenografted mice; settings: for PARP activation (fold): AMO1 xenografted mice, 16 h after i.v. bolus treatment at 12.5 mg/kg
In short: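 Female CB-17 SCID mice (6–7 weeks) were implanted s.c. with 5 × 10⁶ AMO-1 cells in 50:50 medium:Matrigel. At ~200 mm³ tumor volume they were randomized, n = 3 per group. Test compound in 20% HPbCD/25 mM HCl was given as a single 12.5 mg/kg i.v. bolus. Cleaved PARP increase was measured in tumors 16 h later.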

[2] = Atropoisomer stability in solution; format: physicochemical
MCL-1 [3] = target: T1, MCL-1; experiment: FP; format: binding; settings: FP MCL-1 Ki
NCI-H929 cells = experiment: MTT cell viability assay of NCI H929 cell line; format: cell-based
[4] = In vivo PK characteristics; design: species or system mice; settings: mouse, iv, 12.5 mg/kg
[5] = system: human multiple myeloma cell line xenograft (AMO-1); experiment: AMO-1 efficacy model; format: in vivo, mice; settings: QD5, i.v. bolus; for %TGI (day): D14
In short: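 Female CB-17 SCID mice (6–7 weeks) received 5 × 10⁶ AMO-1 cells s.c. in the right flank, in 50:50 growth medium:Matrigel. At ~200 mm³ they were randomized, n = 8. Freshly prepared test compound in 20% HPbCD/25 mM HCl was given i.v. daily ×5. Calipers were read 2–3×/week; volume = length × width²/2. TGI was taken at the control group's last day and at maximum; TGD used a 500 mm³ median.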

[6] = indole analogue versus preceding benzofurane/benzothiophene analogues

T1 sequence (Q07820 whole entry): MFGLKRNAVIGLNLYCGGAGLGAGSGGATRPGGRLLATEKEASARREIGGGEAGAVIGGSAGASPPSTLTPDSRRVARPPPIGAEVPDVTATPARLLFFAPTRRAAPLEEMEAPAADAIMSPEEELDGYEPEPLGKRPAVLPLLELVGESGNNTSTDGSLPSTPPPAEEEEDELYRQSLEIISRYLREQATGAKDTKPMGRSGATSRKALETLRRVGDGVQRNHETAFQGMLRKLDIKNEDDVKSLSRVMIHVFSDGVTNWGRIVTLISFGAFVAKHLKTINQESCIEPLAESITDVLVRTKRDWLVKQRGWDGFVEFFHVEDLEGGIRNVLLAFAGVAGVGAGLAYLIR

COc1ccccc1-c1nccc(COc2ccccc2C[C@@H](Oc2ncnc3c2c(-c2ccc(OCCN4CCN(C)CC4)c(Cl)c2C)c(-c2ccc(F)cc2)n3C)C(=O)O)n1 [Compound 23, (2R)-2-[(5Sa)-5-[3-Chloro-2-methyl-4-[2-(4-methylpiperazin-1-yl)ethoxy]phenyl]-6-(4-fluorophenyl)-7-methyl-pyrrolo[2,3-d]pyrimidin-4-yl]oxy-3-[2-[[2-(2-methoxyphenyl)pyrimidin-4-yl]methoxy]phenyl]propanoic Acid]
Ki (MCL-1 [1]): 0.64 nM
fold less active (MCL-1 [1]; compared to 16a, affinity and activity): about 20 fold
PARP activation (fold) (cleaved PARP): 5 fold
atropoisomer stability [2]: rapid isomerization

COc1ccccc1-c1nccc(COc2ccccc2C[C@@H](Oc2cccc3sc(-c4ccc(F)cc4)c(-c4ccc(OCCN5CCN(C)CC5)c(Cl)c4C)c23)C(=O)O)n1 [Compound 20, (2R)-2-{[(3Sa)-3-{3-Chloro-2-methyl-4-[2-(4-methylpiperazin-1-yl)ethoxy]phenyl}-2-(4-fluorophenyl)-1-benzothiophen-4-yl]oxy}-3-(2-{[2-(2-methoxyphenyl)pyrimidin-4-yl]methoxy}phenyl)propanoic Acid]
Ki (MCL-1 [1]): 1.8 nM
PARP activation (fold) (cleaved PARP): 156 fold

CCc1c(-c2cccc(Cl)c2C)c2c(N[C@H](Cc3ccccc3)C(=O)O)ncnc2n1C (single isomer, unassigned) [Compound 2b, N-[(5Sa)-5-(3-Chloro-2-methylphenyl)-6-ethyl-7-methyl-7H-pyrrolo[2,3-d]pyrimidin-4-yl]-D-phenylalanine]
Ki (MCL-1 [3]): 8700 nM
atropoisomer stability [2]: stable under the testing conditions

COc1ccccc1-c1nccc(COc2ccccc2C[C@@H](Nc2ncnc3oc(-c4ccc(F)cc4)c(-c4ccc(OCCN5CCN(C)CC5)c(Cl)c4C)c23)C(=O)O)n1 [Compound 25, N-[(5Sa)-5-{3-Chloro-2-methyl-4-[2-(4-methylpiperazin-1-yl)ethoxy]phenyl}-6-(4-fluorophenyl)furo[2,3-d]pyrimidin-4-yl]-2-{[2-(2-methoxyphenyl)pyrimidin-4-yl]methoxy}-D-phenylalanine]
Ki (MCL-1 [1]): 0.61 nM
PARP activation (fold) (cleaved PARP): 60 fold
PARP activation, fold less (cleaved PARP; than for the hydroxy acid analogue): about 2 fold
atropoisomer stability [2]: stable in solution

Cc1c(Cl)cccc1-c1c2n(c3ncnc(N[C@H](Cc4ccccc4)C(=O)O)c13)CCC2 [Compound 11, N-[5-(3-Chloro-2-methylphenyl)-7,8-dihydro-6H-pyrimido[5,4-b]pyrrolizin-4-yl]-D-phenylalanine]
atropoisomer stability [2]: facile interconversion of the atropoisomers in solution

COc1ccccc1-c1nccc(COc2ccccc2C[C@@H](Oc2cccc3c2c(-c2ccc(OCCN4CCN(C)CC4)c(Cl)c2C)c(-c2ccc(F)cc2)n3C)C(=O)O)n1 [Compound 22, (2R)-2-{[(3Sa)-3-{3-Chloro-2-methyl-4-[2-(4-methylpiperazin-1-yl)ethoxy]phenyl}-2-(4-fluorophenyl)-1-methyl-1H-indol-4-yl]oxy}-3-(2-{[2-(2-methoxyphenyl)pyrimidin-4-yl]methoxy}phenyl)propanoic Acid]
Ki (MCL-1 [1]): 2.3 nM
drop of on-target affinity (MCL-1 [1]; [6]): ca. 2 fold
drop of cellular activity (NCI-H929 cells; [6]): ca. 2 fold

COc1ccccc1-c1nccc(COc2ccccc2C[C@@H](Oc2ccnc3sc(-c4ccc(F)cc4)c(-c4ccc(OCCN5CCN(C)CC5)c(Cl)c4C)c23)C(=O)O)n1 [Compound 17, (2R)-2-{[(3Sa)-3-{3-Chloro-2-methyl-4-[2-(4-methylpiperazin-1-yl)ethoxy]phenyl}-2-(4-fluorophenyl)thieno[2,3-b]pyridin-4-yl]oxy}-3-(2-{[2-(2-methoxyphenyl)pyrimidin-4-yl]methoxy}phenyl)propanoic Acid]
Ki (MCL-1 [1]): 0.1 nM
PARP activation (fold) (cleaved PARP): 12 fold

COc1ccccc1-c1nccc(COc2ccccc2C[C@@H](Oc2nccc3nc(-c4ccc(F)cc4)c(-c4ccc(OCCN5CCN(C)CC5)c(Cl)c4C)n23)C(=O)O)n1 [Compound 26, (2R)-2-{[(3Ra)-3-{3-Chloro-2-methyl-4-[2-(4-methylpiperazin-1-yl)ethoxy]phenyl}-2-(4-fluorophenyl)imidazo[1,2-c]pyrimidin-5-yl]oxy}-3-(2-{[2-(2-methoxyphenyl)pyrimidin-4-yl]methoxy}phenyl)propanoic Acid]
Ki (MCL-1 [1]): 8.2 nM
drop in affinity (MCL-1 [1]; compared to 16a): 200 fold
drop in cellular activity (NCI-H929 cells; compared to 16a): 200 fold

COc1ccccc1-c1nccc(COc2ccccc2C[C@@H](Oc2ncnc3sc(-c4ccc(F)cc4)c(-c4ccc(OCCN5CCN(C)CC5)c(Cl)c4C)c23)C(=O)O)n1 [Compound 16a, (2R)-2-{[(5Sa)-5-{3-Chloro-2-methyl-4-[2-(4-methylpiperazin-1-yl)ethoxy]phenyl}-6-(4-fluorophenyl)thieno[2,3-d]pyrimidin-4-yl]oxy}-3-(2-{[2-(2-methoxyphenyl)pyrimidin-4-yl]methoxy}phenyl)propanoic Acid]
AUC [4]: 34000 ng·h/mL
clearance [4]: 6 mL/min/kg

COc1ccccc1-c1nccc(COc2ccccc2C[C@@H](Nc2nccc3sc(-c4ccc(F)cc4)c(-c4ccc(OCCN5CCN(C)CC5)c(Cl)c4C)c23)C(=O)O)n1 [Compound 19, N-[3-{3-Chloro-2-methyl-4-[2-(4-methylpiperazin-1-yl)ethoxy]phenyl}-2-(4-fluorophenyl)thieno[3,2-c]pyridin-4-yl]-2-{[2-(2-methoxyphenyl)pyrimidin-4-yl]methoxy}-D-phenylalanine]
Ki (MCL-1 [1]): 1.2 nM
drop in affinity (MCL-1 [1]; compared to 16b): 2–4 fold
drop in cellular activity (NCI-H929 cells; compared to 16b): 2–4 fold

COc1ccccc1-c1nccc(COc2ccccc2C[C@@H](Oc2ncnc3oc(-c4ccc(F)cc4)c(-c4ccc(OCCN5CCN(C)CC5)c(Cl)c4C)c23)C(=O)O)n1 [Compound 24, (2R)-2-{[5-{3-Chloro-2-methyl-4-[2-(4-methylpiperazin-1-yl)ethoxy]phenyl}-6-(4-fluorophenyl)furo[2,3-d]pyrimidin-4-yl]oxy}-3-(2-{[2-(2-methoxyphenyl)pyrimidin-4-yl]methoxy}phenyl)propanoic Acid]
Ki (MCL-1 [1]): 0.036 nM
cellular activity, fold less (NCI-H929 cells; than 16a): 10 fold
PARP activation (fold) (cleaved PARP): 129 fold
time to reach 500 mm^3 (median of the group) ([5]; 6.25 mpk): 28
%TGI (day) ([5]; 6.25 mpk): 103.5 (D14) %
%TGI max (day) ([5]; 6.25 mpk, d7): 122.7 (d7) %
time to reach 500 mm^3 (median of the group) ([5]; 12.5 mpk): 37
%TGI (day) ([5]; 12.5 mpk): 107.7 (D14) %
%TGI max (day) ([5]; 12.5 mpk, d2): 184.8 (d2) %
AUC [4]: 56000 ng·h/mL
clearance [4]: 2.5 mL/min/kg
atropoisomer stability [2]: equilibrate rapidly in solution to give a 1:1 mixture
